Measured values published in ChEMBL document CHEMBL1130284, “Analogues of N alpha-(4-amino-4-deoxypteroyl)-N delta-hemiphthaloyl-L-ornithine (PT523) modified in the side chain: synthesis and biological evaluation” (J Med Chem, 1997).

Tests used:
786-0 [1] = assay: The IC50 value was measured on 786-0 cell line in ovarian tumor t; format: functional, cell-based; details: Homo sapiens, in the assay text read “renal” for “ovarian”
How it was run: (§1)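 Standard NCI cell-line panel protocol. Cells plated in 96-well format and treated continuously with drug for 48 h. Total protein stained with Sulforhodamine B and IC50 derived.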

A549 = assay: In vitro antitumor activity against A549 human non-small lung carcinoma cells containing 10% fetal bovine serum; format: functional, cell-based
How it was run: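 Cells plated at 2000-3000/well in RPMI with 10% fetal bovine serum and left to adhere for 24 h at 37 °C in humidified 5% CO2. Drug (0.1-1000 nM) then added for a further 72 h of continuous exposure. Sulforhodamine B staining read-out. Growth taken as % of untreated controls and plotted against log drug concentration to give IC50.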

ACHN = assay: The IC50 value was measured on ACHN cell line in renal tumor type.; format: functional, cell-based; details: Homo sapiens; how it was run: as §1
DU-145 = assay: The IC50 value was measured on DU-145 cell line in prostate tumor type.; format: functional, cell-based; details: Homo sapiens; how it was run: as §1
EKVX = assay: The IC50 value was measured on EKVX cell line in NSCL tumor type.; format: functional, cell-based; details: Homo sapiens; how it was run: as §1
HCT-116 = assay: The IC50 value was measured on HCT116 cell line in colon tumor type.; format: functional, cell-based; details: Homo sapiens; how it was run: as §1
HT-29 = assay: The IC50 value was measured on HT-29 cell line in colon tumor type.; format: functional, cell-based; details: Homo sapiens; how it was run: as §1
KM12 = assay: The IC50 value was measured on KM-12 cell line in colon tumor type.; format: functional, cell-based; details: Homo sapiens; how it was run: as §1
NCI/ADR-RES = assay: The IC50 value was measured on MCF7-ADR cell line in breast tumor type.; format: functional, cell-based; details: Homo sapiens; how it was run: as §1
LOX IMVI [2] = assay: The IC50 value was measured on LOX IMVI cell line in melanoma tumor ty; format: functional, cell-based; details: Homo sapiens; how it was run: as §1
MCF7 = assay: The IC50 value was measured on MCF-7 cell line in breast tumor type; format: functional, cell-based; details: Homo sapiens; how it was run: as §1
Malme-3M = assay: The IC50 value was measured on MALME-3M cell line in melanoma tumor type; format: functional, cell-based; details: Homo sapiens; how it was run: as §1
NCI-H23 = assay: The IC50 value was measured on NCl-H23 cell line in NSCL tumor type.; format: functional, cell-based; details: Homo sapiens; how it was run: as §1
NCI-H460 = assay: The IC50 value was measured on NCl-H460 cell line in NSCL tumor type; format: functional, cell-based; details: Homo sapiens; how it was run: as §1
NCI-H522 = assay: The IC50 value was measured on NCl-H522 cell line in NSCL tumor type.; format: functional, cell-based; details: Homo sapiens; how it was run: as §1
OVCAR-3 [3] = assay: The IC50 value was measured on OVCAR-3 cell line in ovarian tumor t; format: functional, cell-based; details: Homo sapiens; how it was run: as §1
OVCAR-8 = assay: The IC50 value was measured on OVCAR-8 cell line in ovarian tumor type.; format: functional, cell-based; details: Homo sapiens; how it was run: as §1
OVCAR-5 = assay: The IC50 value was measured on OVCAR-5 cell line in ovarian tumor type.; format: functional, cell-based; details: Homo sapiens; how it was run: as §1
PC-3 = assay: The IC50 value was measured on PC-3 cell line in prostate tumor type.; format: functional, cell-based; details: Homo sapiens; how it was run: as §1
SF-268 = assay: The IC50 value was measured on SF-268 cell line in CNS tumor type.; format: functional, cell-based; details: Homo sapiens; how it was run: as §1
SW-620 = assay: The IC50 value was measured on SW-620 cell line in colon tumor type.; format: functional, cell-based; details: Homo sapiens; how it was run: as §1
SF-539 = assay: The IC50 value was measured on SF-539 cell line in CNS tumor type.; format: functional, cell-based; details: Homo sapiens; how it was run: as §1
SK-MEL-28 = assay: The IC50 value was measured on SKMEL-28 cell line in melanoma tumor type.; format: functional, cell-based; details: Homo sapiens; how it was run: as §1
SNB-75 = assay: The IC50 value was measured on SNB-75 cell line in CNS tumor type.; format: functional, cell-based; details: Homo sapiens; how it was run: as §1
SK-MEL-5 = assay: The IC50 value was measured on SK-MEL-5 cell line in melanoma tumor type.; format: functional, cell-based; details: Homo sapiens; how it was run: as §1
UO-31 = assay: The IC50 value was measured on UO-31 cell line in renal tumor type.; format: functional, cell-based; details: Homo sapiens; how it was run: as §1
UACC-62 = assay: The IC50 value was measured on UACC-62 cell line in melanoma tumor type.; format: functional, cell-based; details: Homo sapiens; how it was run: as §1
HCT-15 = assay: The IC50 value was measured on HCT-15 cell line in colon tumor type.; format: functional, cell-based; details: Homo sapiens; how it was run: as §1
[4] = target: T1, Dihydrofolate reductase (Homo sapiens) (UniProt P00374)
T1 sequence (whole entry): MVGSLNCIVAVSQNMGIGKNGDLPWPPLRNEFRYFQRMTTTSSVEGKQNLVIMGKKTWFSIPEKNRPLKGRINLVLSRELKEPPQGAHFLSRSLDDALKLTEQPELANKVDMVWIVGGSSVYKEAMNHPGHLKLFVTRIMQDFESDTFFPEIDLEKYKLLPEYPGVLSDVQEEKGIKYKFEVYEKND

Mus musculus [5] = assay: Tumor growth delay of subcutaneously implanted SCC-VII squamous cell carcinoma in mice; details: route subcutaneous
Mus musculus [6] = assay: Tumor size of subcutaneously implanted SCC-VII squamous cell carcinoma in mice on day 0; details: route subcutaneous
Mus musculus [7] = assay: Tumor size of subcutaneously implanted SCC-VII squamous cell carcinoma in mice on day 7; details: route subcutaneous
Mus musculus [8] = assay: Time to reach 10 mm Tumor size of subcutaneously implanted SCC-VII squamous cell carcinoma in mice; details: route subcutaneous
786-0 [9] = assay: The IC50 value was measured on 786-0 cell line in ovarian tumor; format: functional, cell-based; details: Homo sapiens, in the assay text read “renal” for “ovarian”; how it was run: as §1
OVCAR-3 [10] = assay: The IC50 value was measured on OVCAR-3 cell line in ovarian tumor; format: functional, cell-based; details: Homo sapiens; how it was run: as §1
SCC-25 = assay: In vitro antitumor activity against SCC25 human head and neck squamous carcinoma cells containing 10% fetal bovine serum; format: functional, cell-based
How it was run: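 Clonogenic assay. Cells kept in Dulbecco's MEM with 10% FBS and hydrocortisone (400 µg/L). Exponential-phase cells preincubated without drug for 48 h, exposed to 0.01-5000 nM for 72 h, then replated in fresh medium. After 14 days, colonies of ≥5 cells stained with crystal violet and counted. Survival taken as % of untreated controls and IC50 estimated from a log-log plot. Replicate plates, at least three separate days.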

786-0 [11] = assay: cells; details: Homo sapiens
LOX IMVI [12] = assay: The IC50 value was measured on LOX […] cell line in melanoma tumor ty; format: functional, cell-based; details: Homo sapiens; how it was run: as §1

Row | SMILES | IC50 (A549) [nM] | IC50 (ACHN) [nM] | IC50 (DU-145) [nM] | IC50 (EKVX) [nM] | IC50 (HCT-116) [nM] | IC50 (HT-29) [nM] | IC50 (KM12) [nM] | IC50 (NCI/ADR-RES) [nM] | IC50 (MCF7) [nM] | IC50 (Malme-3M) [nM] | IC50 (NCI-H23) [nM] | IC50 (NCI-H460) [nM] | IC50 (NCI-H522) [nM] | IC50 (OVCAR-8) [nM] | IC50 (OVCAR-5) [nM] | IC50 (PC-3) [nM] | IC50 (SF-268) [nM] | IC50 (SW-620) [nM] | IC50/[E] (nM milliunit-1) [4] | IC50 (SCC-25) [nM] | also measured
1 | Nc1nc(N)c2nc(CNc3ccc(C(=O)NC(CCNC(=O)c4ccccc4C(=O)O)C(=O)O)cc3)cnc2n1 (stereo unspecified) | 22 | 45 | 34 | 21 | 5 | 9.8 | > 1000 | > 1000 | > 1000 | > 1000 | 32 | 14 | > 1000 | 8.1 | 86 | 6.7 | > 100 | 6.3 | 2.5 | – | IC50 (786-0 [1]): 9.2 nM; IC50 (LOX IMVI [2]): 4.4 nM; IC50 (OVCAR-3 [3]): > 1000 nM; IC50 (SF-539): 57 nM; IC50 (SK-MEL-28): > 1000 nM; IC50 (SNB-75): > 1000 nM; IC50 (SK-MEL-5): 85 nM; IC50 (UO-31): 8 nM; IC50 (UACC-62): 12 nM; IC50 (HCT-15): 7.2 nM; TGD (Mus musculus [5]): 2.6 days; Tumor size (Mus musculus [6]): 1.1 mm; Tumor size (Mus musculus [7]): 5.1 mm; Time (Mus musculus [8]): 9.8 days
2 | Nc1nc(N)c2nc(CNc3ccc(C(=O)NC(CCCNC(=O)c4ccccc4C(=O)O)C(=O)O)cc3)cnc2n1 (stereo unspecified) | 1.3 | 2.4 | 9.5 | 23 | 0.3 | 1.2 | 3.2 | 2.7 | 3.6 | 2 | 4.4 | 0.5 | 23 | 2.4 | 2.5 | > 100 | 2.5 | 1.9 | 2 | 0.3 | IC50 (786-0 [9]): 0.6 nM; IC50 (LOX IMVI [2]): 0.4 nM; IC50 (OVCAR-3 [10]): > 100 nM; IC50 (SF-539): 3.7 nM; IC50 (SK-MEL-28): 4.6 nM; IC50 (SNB-75): > 10000 nM; IC50 (SK-MEL-5): 6 nM; IC50 (UO-31): 5.5 nM; IC50 (UACC-62): 1.8 nM; IC50 (HCT-15): 1.2 nM; TGD (Mus musculus [5]): 5 days; Tumor size (Mus musculus [6]): 2.1 mm; Tumor size (Mus musculus [7]): 6.8 mm; Time (Mus musculus [8]): 12 days
3 | CN(Cc1cnc2nc(N)nc(N)c2n1)c1ccc(C(=O)N[C@@H](CCC(=O)O)C(=O)O)cc1 [METHOTREXATE] | 23 | 40 | 23 | > 1000 | 30 | 32 | 42 | 78 | 36 | > 1000 | 43 | 28 | 229 | 31 | > 1000 | 2 | 52 | 33 | – | 27 | IC50 (LOX IMVI [2]): 26 nM; IC50 (OVCAR-3 [3]): 398 nM; IC50 (SF-539): 35 nM; IC50 (SK-MEL-28): > 1000 nM; IC50 (SNB-75): > 10000 nM; IC50 (SK-MEL-5): 87 nM; IC50 (UO-31): 191 nM; IC50 (UACC-62): 28 nM; IC50 (HCT-15): 30 nM; IC50 (786-0 [11]): 33 nM; TGD (Mus musculus [5]): 5 days; Tumor size (Mus musculus [6]): 1.6 mm; Tumor size (Mus musculus [7]): 7.3 mm; Time (Mus musculus [8]): 12 days
4 | Nc1nc(N)c2nc(CNc3ccc(C(=O)NC(CCCNC(=O)c4ccc(C(=O)O)cc4)C(=O)O)cc3)cnc2n1 (stereo unspecified) | 3300 | – | – | – | – | – | – | – | – | – | – | – | – | – | – | – | – | – | 2.8 | 72 | –
5 | Nc1nc(N)c2nc(CNc3ccc(C(=O)NC(CNC(=O)c4ccccc4C(=O)O)C(=O)O)cc3)cnc2n1 (stereo unspecified) | 23 | – | – | – | – | – | – | – | – | – | – | – | – | – | – | – | – | – | 3.5 | – | –
6 | Nc1nc(N)c2nc(CNc3ccc(C(=O)NC(CCCNC(=O)c4cc(Cl)c(Cl)cc4C(=O)O)C(=O)O)cc3)cnc2n1 (stereo unspecified) | – | – | – | – | – | – | – | – | – | – | – | – | – | – | – | – | – | – | 2.4 | 18 | –
7 | Nc1nc(N)c2nc(CNc3ccc(C(=O)NC(CCCCNC(=O)c4ccccc4C(=O)O)C(=O)O)cc3)cnc2n1 (stereo unspecified) | 5.2 | 5.2 | 9.1 | 36 | 0.6 | 5.7 | 4.9 | 9.1 | 5 | > 1000 | 9.2 | 4.2 | > 1000 | 5.9 | > 1000 | 5 | 8.4 | 3.4 | – | – | IC50 (LOX IMVI [12]): 0.9 nM; IC50 (OVCAR-3 [3]): > 1000 nM; IC50 (SF-539): 26 nM; IC50 (SK-MEL-28): > 1000 nM; IC50 (SK-MEL-5): 91 nM; IC50 (UO-31): 7.8 nM; IC50 (UACC-62): > 1000 nM; IC50 (HCT-15): 5.2 nM
8 | Nc1nc(N)c2nc(CNc3ccc(C(=O)NC(CCCNC(=O)c4cccc(C(=O)O)c4)C(=O)O)cc3)cnc2n1 (stereo unspecified) | 45 | – | – | – | – | – | – | – | – | – | – | – | – | – | – | – | – | – | 2.2 | 2.9 | –
